Assay results published in ChEMBL document CHEMBL2040816, “Design, synthesis, and structure-activity relationship studies of novel millepachine derivatives as potent antiproliferative agents” (Eur J Med Chem, 2012).

Key:
Type in all cases: functional, cell-based
[1] = system: K562; assay: Antiproliferative activity against human K562 cells after 24 hrs by MTT assay; conditions: K562, 24 h
In short: (§1)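 MTT assay. 1 × 10⁴ cells per well were plated and incubated 24 h before dye was added (20 µL of 5 mg/mL MTT in PBS per well), then incubated until a purple precipitate formed. Precipitate dissolved in 150 µL DMSO after medium removal, then absorbance read.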

[2] = system: HepG2; assay: Antiproliferative activity against human HepG2 cells after 24 hrs by MTT assay; conditions: HepG2, 24 h; in short: as §1
[3] = system: HCT-116; assay: Antiproliferative activity against human HCT116 cells after 24 hrs by MTT assay; conditions: HCT-116, 24 h; in short: as §1
[4] = system: SK-OV-3; assay: Antiproliferative activity against human SKOV3 cells after 24 hrs by MTT assay; conditions: SK-OV-3, 24 h; in short: as §1
[5] = system: HT-29; assay: Antiproliferative activity against human HT-29 cells after 24 hrs by MTT assay; conditions: HT-29, 24 h; in short: as §1
[6] = system: SW-620; assay: Antiproliferative activity against human SW620 cells after 24 hrs by MTT assay; conditions: SW-620, 24 h; in short: as §1

| SMILES | IC50 [1] [µM] | IC50 [2] [µM] | IC50 [3] [µM] | IC50 [4] [µM] | IC50 [5] [µM] | IC50 [6] [µM] |
| --- | --- | --- | --- | --- | --- | --- |
| COc1ccc(/C=C/C(=O)c2ccc(OC)c3c2OC(C)(C)C=C3)c(F)c1 | > 10 | 7.56 | > 10 | 4.88 | > 10 | 6.57 |
| COc1ccc(C(=O)/C=C/c2ccc(F)cc2)c2c1C=CC(C)(C)O2 | > 10 | > 10 | > 10 | > 10 | > 10 | > 10 |
| COc1ccc(C(=O)/C=C/c2ccc(N(c3ccccc3)c3ccccc3)cc2)c2c1C=CC(C)(C)O2 | > 10 | > 10 | > 10 | > 10 | > 10 | > 10 |
| COc1ccc(C(=O)/C=C/c2ccc(C(F)(F)F)cc2)c2c1C=CC(C)(C)O2 | > 10 | > 10 | > 10 | > 10 | > 10 | > 10 |
| COc1ccc(C(=O)/C=C/c2ccc3ccccc3c2)c2c1C=CC(C)(C)O2 | 3.67 | 0.21 | 5.82 | 7.65 | 4.48 | 2.14 |
| COc1ccc(C(=O)/C=C/c2cc(Cl)ccc2O)c2c1C=CC(C)(C)O2 | 5.51 | 6.64 | 5.24 | 6.27 | 4.97 | 4.23 |
| COc1ccc(C(=O)/C=C/c2cccs2)c2c1C=CC(C)(C)O2 | > 10 | > 10 | > 10 | > 10 | > 10 | > 10 |
| COc1ccc(C(=O)/C=C/c2ccc(Br)cc2)c2c1C=CC(C)(C)O2 | > 10 | > 10 | > 10 | > 10 | > 10 | > 10 |
| COc1ccc(C(=O)/C=C/c2ccc(Cl)cc2)c2c1C=CC(C)(C)O2 | > 10 | > 10 | > 10 | > 10 | > 10 | > 10 |
| COc1ccc(C(=O)/C=C/c2cccc(F)c2)c2c1C=CC(C)(C)O2 | > 10 | > 10 | > 10 | > 10 | > 10 | > 10 |
| COc1ccc(C(=O)/C=C/c2cccc(Cl)c2)c2c1C=CC(C)(C)O2 | > 10 | > 10 | > 10 | > 10 | > 10 | > 10 |
| COc1ccc(C(=O)/C=C/c2ccc(N(C)C)cc2)c2c1C=CC(C)(C)O2 | 3.5 | 0.73 | 1.92 | 2.75 | 1.87 | 0.57 |
| COc1ccc(C(=O)/C=C/c2ccc(Cl)c(Cl)c2)c2c1C=CC(C)(C)O2 | 9.03 | > 10 | 9.44 | 9.94 | 7.58 | 7.7 |
| COc1ccc(C(=O)/C=C/c2ccc([N+](=O)[O-])cc2)c2c1C=CC(C)(C)O2 | 7.77 | 2.61 | 8.88 | 3.42 | 3.73 | 3.52 |
| CCOc1cc(/C=C/C(=O)c2ccc(OC)c3c2OC(C)(C)C=C3)ccc1O | > 10 | > 10 | > 10 | > 10 | > 10 | > 10 |
| COc1cc(/C=C/C(=O)c2ccc(OC)c3c2OC(C)(C)C=C3)cc(OC)c1O | > 10 | > 10 | > 10 | > 10 | > 10 | > 10 |
| COc1ccc(C(=O)/C=C/c2ccc(OC)c(OC)c2OC)c2c1C=CC(C)(C)O2 | > 10 | > 10 | > 10 | > 10 | > 10 | > 10 |
| COc1cccc(/C=C/C(=O)c2ccc(OC)c3c2OC(C)(C)C=C3)c1 | > 10 | > 10 | > 10 | 9.36 | > 10 | > 10 |
| COc1ccc(C(=O)/C=C/c2ccc(O)c(Br)c2)c2c1C=CC(C)(C)O2 | > 10 | > 10 | > 10 | > 10 | > 10 | > 10 |

| SMILES | IC50 [1] [µM] | IC50 [2] [µM] | IC50 [3] [µM] | IC50 [4] [µM] | IC50 [5] [µM] | IC50 [6] [µM] |
| --- | --- | --- | --- | --- | --- | --- |
| COc1ccc(C(=O)/C=C/c2cc(OC)c(OC)c(OC)c2)c2c1C=CC(C)(C)O2 | > 10 | > 10 | 7.65 | 9.7 | > 10 | 9.15 |
| COc1ccc(C(=O)/C=C/c2ccccc2Cl)c2c1C=CC(C)(C)O2 | > 10 | > 10 | > 10 | > 10 | > 10 | > 10 |
| COc1ccc(C(=O)/C=C/c2cccc(C(F)(F)F)c2)c2c1C=CC(C)(C)O2 | 7.85 | > 10 | 9.71 | 9.33 | 9.05 | 7.87 |
| COc1ccc(C(=O)/C=C/c2ccsc2)c2c1C=CC(C)(C)O2 | > 10 | > 10 | > 10 | > 10 | > 10 | > 10 |
| COc1ccccc1/C=C/C(=O)c1ccc(OC)c2c1OC(C)(C)C=C2 | > 10 | > 10 | > 10 | > 10 | > 10 | > 10 |
| COc1ccc(C(=O)/C=C/c2cccc3ccccc23)c2c1C=CC(C)(C)O2 | > 10 | > 10 | > 10 | > 10 | > 10 | > 10 |
| COc1ccc(C(=O)/C=C/c2ccc(-n3ccnc3)cc2)c2c1C=CC(C)(C)O2 | > 10 | > 10 | > 10 | 7.2 | > 6.6 | > 10 |
| COc1ccc(C(=O)/C=C/c2ccc(O)cc2)c2c1C=CC(C)(C)O2 | > 10 | > 10 | > 10 | > 10 | > 10 | > 10 |
| COc1ccc(C(=O)/C=C/c2ccccc2)c2c1C=CC(C)(C)O2 | > 10 | > 10 | > 10 | > 10 | > 10 | > 10 |
| COc1ccc(C(=O)/C=C/c2ccc(N3CCCC3)cc2)c2c1C=CC(C)(C)O2 | 6.18 | 4.74 | 8.59 | 7.37 | 8.36 | 7.15 |
| COc1ccc(/C=C/C(=O)c2ccc(OC)c3c2OC(C)(C)C=C3)cn1 | > 10 | > 10 | > 10 | > 10 | > 10 | > 10 |
| COc1ccc(C(=O)/C=C/c2cccc([N+](=O)[O-])c2)c2c1C=CC(C)(C)O2 | 5.87 | 2.83 | 8.05 | 9.72 | 4.26 | 4.09 |
| COc1ccc(C(=O)/C=C/c2ccccn2)c2c1C=CC(C)(C)O2 | 5.4 | 5.76 | 6.63 | 8.39 | 2.12 | 5 |
| COc1ccc(C(=O)/C=C/c2ccc(-c3ccccc3)cc2)c2c1C=CC(C)(C)O2 | > 10 | > 10 | > 10 | > 10 | > 10 | > 10 |
| COc1ccc(C(=O)/C=C/c2ccco2)c2c1C=CC(C)(C)O2 | > 10 | > 10 | > 10 | > 10 | > 10 | > 10 |
| COc1ccc(C(=O)/C=C/c2ccc3ccccc3n2)c2c1C=CC(C)(C)O2 | 3.02 | 4.28 | 4.53 | 2.35 | 3.79 | 2.25 |
| COc1cc(OC)c(OC)cc1/C=C/C(=O)c1ccc(OC)c2c1OC(C)(C)C=C2 | > 10 | > 10 | > 10 | > 10 | > 10 | > 10 |
| COc1ccc(C(=O)/C=C/c2cccc(O)c2)c2c1C=CC(C)(C)O2 | > 10 | > 10 | > 10 | > 10 | > 10 | > 10 |
